Test results reported in ChEMBL document CHEMBL3352785, “Study on one-pot four-component synthesis of 9-aryl-hexahydro-acridine-1,8-diones using SiO2-I as a new heterogeneous catalyst and their anticancer activity” (Bioorg Med Chem Lett, 2014).
Converted amounts (≈) assume the structure as drawn.

How the values were obtained:
HepG2 = assay: Anticancer activity against human cells HepG2 cells assessed as growth inhibition after 48 hrs by MTT assay; type: functional, cell-based; settings: HepG2, 48 h
Summary of the method: (§1)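 Cells grown in MEM with 10% heat-inactivated FBS, penicillin, streptomycin and amphotericin-B at 37 °C, 5% CO2, and trypsinized with TPVG. Seeded at 1 × 10⁴ cells/well and allowed to adhere for 24 h, then exposed to a range of concentrations for 48 h. MTT (2 mg/mL in PBS) added for 3 h, formazan dissolved in isopropanol, A540 read. Growth inhibition calculated as (control − test)/control × 100.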

MCF7 = assay: Anticancer activity against human cells MCF7 cells assessed as growth inhibition after 48 hrs by MTT assay; type: functional, cell-based; settings: MCF7, 48 h; summary of the method: as §1

| SMILES | IC50 (HepG2) [µg/mL] | IC50 (MCF7) [µg/mL] |
| --- | --- | --- |
| CC1(C)CC(=O)C2=C(C1)NC1=C(C(=O)CC(C)(C)C1)C2c1cccc(C#N)c1 | 1.4 (≈ 3.74 µM) | 4.7 (≈ 12.6 µM) |
| CC1(C)CC(=O)C2=C(C1)NC1=C(C(=O)CC(C)(C)C1)C2c1cc(F)ccc1O | 8.6 (≈ 22.4 µM) | 6.2 (≈ 16.2 µM) |
| CC1(C)CC(=O)C2=C(C1)NC1=C(C(=O)CC(C)(C)C1)C2c1ccccc1O | 2.6 (≈ 7.11 µM) | 5.9 (≈ 16.1 µM) |
| COc1cccc2c1C(=O)c1c(O)c3c(c(O)c1C2=O)C[C@@](O)(C(=O)CO)C[C@@H]3O[C@H]1C[C@H](N)[C@H](O)[C@H](C)O1 [DOXORUBICIN] | 1.21 (≈ 2.23 µM) | 1.09 (≈ 2.01 µM) |

The next lines start with the values.

| IC50 (HepG2) [µg/mL] | IC50 (MCF7) [µg/mL] | SMILES |
| --- | --- | --- |
| 8.2 (≈ 21.6 µM) | 9.6 (≈ 25.3 µM) | COc1ccc(C2C3=C(CC(C)(C)CC3=O)NC3=C2C(=O)CC(C)(C)C3)cc1 |
| 2.2 (≈ 4.8 µM) | 5.3 (≈ 11.6 µM) | COc1ccc(C2C3=C(CC(C)(C)CC3=O)NC3=C2C(=O)CC(C)(C)C3)cc1Br |
| 4.8 (≈ 12.2 µM) | 4.5 (≈ 11.4 µM) | CCOc1cccc(C2C3=C(CC(C)(C)CC3=O)NC3=C2C(=O)CC(C)(C)C3)c1 |
| 1.6 (≈ 3.91 µM) | 5 (≈ 12.2 µM) | COc1ccc(C2C3=C(CC(C)(C)CC3=O)NC3=C2C(=O)CC(C)(C)C3)c(OC)c1 |
